Experimental data: ChEMBL document CHEMBL1121616, “Bradykinin analogues containing N alpha-methyl amino acids” (1980)
Where “and” joins values, the source holds several entries; their conditions need not be identical. Equal entries are not always repeated. Non-standard residues stand in square brackets, D forms with d. Residues, ends and D or L forms follow the SMILES beside them. NMeR = CN[C@@H](CCCNC(=N)N)C(=O)O; NMeF = CN[C@@H](Cc1ccccc1)C(=O)O; Sar = CNCC(=O)O

What was measured:
[1] = organism: Cavia porcellus; assay: Compound was evaluated for mean percent change from control contractions of isolated guinea pig ilea produced by Bradykinin (Brdkn) at a concentration of 10 ug/mL; format: functional
In short: (§1)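 Isolated guinea pig ileum segments. Two control contractions to each agonist were elicited at regular 3- or 4-min intervals. Three sets of contractions were then elicited in the presence of the test compound, the first set used for equilibration. The mean of the last two treated sets was compared with the mean of the controls and expressed as percent change.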

[2] = organism: Cavia porcellus; assay: Compound was evaluated for mean percent change from control contractions of isolated guinea pig ilea produced by Acetylcholine (ACh) at a concentration of 10 ug/mL; format: functional; in short: as §1
[3] = organism: Cavia porcellus; assay: Compound was evaluated for mean percent change from control contractions of isolated guinea pig ilea produced by Prostaglandin E2 (PGE2) at a concentration of 10 ug/mL; format: functional; in short: as §1
[4] = organism: Cavia porcellus; assay: Compound was evaluated for muscle stimulating potency in isolated guinea pig ilea relative to bradykinin triacetate (1); format: functional, Muscle tissue
In short: (§2)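 Isolated guinea pig ileum segments were used in four-point parallel-line bioassays against bradykinin triacetate, with potency calculated on a weight basis. Doses were given at 4-min intervals in a randomized block design, and the bath was rinsed after peak contraction. Relative potency and fiducial limits were estimated from contraction magnitudes by Finney's method. Only assays without significant deviation from parallelism were accepted.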

[5] = organism: Cavia porcellus; assay: Compound was evaluated for mean percent change from control contractions of isolated guinea pig ilea produced by Bradykinin (Brdkn) at a concentration of 3 ug/mL; format: functional; in short: as §1
[6] = organism: Cavia porcellus; assay: Compound was evaluated for mean percent change from control contractions of isolated guinea pig ilea produced by Prostaglandin E2 (PGE2) at a concentration of 1 ug/mL; format: functional; in short: as §1
[7] = organism: Cavia porcellus; assay: Compound was evaluated for mean percent change from control contractions of isolated guinea pig ilea produced by Acetylcholine (ACh) at a concentration of 1 ug/mL; format: functional; in short: as §1
[8] = organism: Cavia porcellus; assay: Compound was evaluated for mean percent change from control contractions of isolated guinea pig ilea produced by Bradykinin (Brdkn) at a concentration of 1 ug/mL; format: functional; in short: as §1
[9] = organism: Cavia porcellus; assay: Compound was evaluated for mean percent change from control contractions of isolated guinea pig ilea produced by Acetylcholine (ACh) at a concentration of 3 ug/mL; format: functional; in short: as §1
[10] = organism: Cavia porcellus; assay: Compound was evaluated for mean percent change from control contractions of isolated guinea pig ilea produced by Prostaglandin E2 (PGE2) at a concentration of 3 ug/mL; format: functional; in short: as §1
[11] = organism: Cavia porcellus; assay: Compound was evaluated for muscle stimulating potency in isolated guinea pig ilea; format: functional, Muscle tissue; in short: as §2
[12] = organism: Cavia porcellus; assay: Compound was evaluated for mean percent change from control contractions of isolated guinea pig ilea produced by Acetylcholine (ACh) at a concentration of 30 ug/mL; format: functional; in short: as §1
[13] = organism: Cavia porcellus; assay: Compound was evaluated for mean percent change from control contractions of isolated guinea pig ilea produced by Prostaglandin E2 (PGE2) at a concentration of 30 ug/mL; format: functional; in short: as §1
[14] = organism: Cavia porcellus; assay: Compound was evaluated for mean percent change from control contractions of isolated guinea pig ilea produced by Bradykinin (Brdkn) at a concentration of 30 ug/mL; format: functional; in short: as §1
[15] = organism: Cavia porcellus; assay: Compound was evaluated for mean percent change from control contractions of isolated guinea pig ilea produced by Bradykinin (Brdkn) at a concentration of 1.0 ug/mL; format: functional; in short: as §1
[16] = organism: Cavia porcellus; assay: Compound was evaluated for mean percent change from control contractions of isolated guinea pig ilea produced by Prostaglandin E2 (PGE2) at a concentration of 0.1 ug/mL; format: functional; in short: as §1
[17] = organism: Cavia porcellus; assay: Compound was evaluated for mean percent change from control contractions of isolated guinea pig ilea produced by Acetylcholine (ACh) at a concentration of 10.0 ug/mL; format: functional; in short: as §1
[18] = organism: Cavia porcellus; assay: Compound was evaluated for mean percent change from control contractions of isolated guinea pig ilea produced by Bradykinin (Brdkn) at a concentration of 10.0 ug/mL; format: functional; in short: as §1
[19] = organism: Cavia porcellus; assay: Compound was evaluated for mean percent change from control contractions of isolated guinea pig ilea produced by Acetylcholine (ACh) at a concentration of 1.0 ug/mL; format: functional; in short: as §1
[20] = organism: Cavia porcellus; assay: Compound was evaluated for mean percent change from control contractions of isolated guinea pig ilea produced by Acetylcholine (ACh) at a concentration of 0.01 ug/mL; format: functional; in short: as §1
[21] = organism: Cavia porcellus; assay: Compound was evaluated for mean percent change from control contractions of isolated guinea pig ilea produced by Bradykinin (Brdkn) at a concentration of 0.1 ug/mL; format: functional; in short: as §1
[22] = organism: Cavia porcellus; assay: Compound was evaluated for mean percent change from control contractions of isolated guinea pig ilea produced by Prostaglandin E2 (PGE2) at a concentration of 10.0 ug/mL; format: functional; in short: as §1
[23] = organism: Cavia porcellus; assay: Compound was evaluated for mean percent change from control contractions of isolated guinea pig ilea produced by Prostaglandin E2 (PGE2) at a concentration of 0.01 ug/mL; format: functional; in short: as §1
[24] = organism: Cavia porcellus; assay: Compound was evaluated for mean percent change from control contractions of isolated guinea pig ilea produced by Acetylcholine (ACh) at a concentration of 0.1 ug/mL; format: functional; in short: as §1
[25] = organism: Cavia porcellus; assay: Compound was evaluated for mean percent change from control contractions of isolated guinea pig ilea produced by Bradykinin (Brdkn) at a concentration of 0.01 ug/mL; format: functional; in short: as §1

| Structure (SMILES) | Change [1] [%] | Change [2] [%] | Change [3] [%] | Potency [4] | Change [5] [%] | Change [6] [%] | Change [7] [%] | Change [8] [%] | Change [9] [%] | Change [10] [%] | also measured |
| --- | --- | --- | --- | --- | --- | --- | --- | --- | --- | --- | --- |
| CN(C(=O)[C@H](Cc1ccccc1)NC(=O)[C@@H]1CCCN1C(=O)[C@H](CO)NC(=O)[C@H](Cc1ccccc1)NC(=O)CNC(=O)[C@@H]1CCCN1C(=O)[C@@H]1CCCN1C(=O)[C@@H](N)CCCN=C(N)N)[C@@H](CCCN=C(N)N)C(=O)O | -64 | -28 | 7 | 0.0046 |  |  |  |  |  |  |  |
| CN(C(=O)[C@@H]1CCCN1C(=O)[C@H](CO)NC(=O)[C@H](Cc1ccccc1)NC(=O)CNC(=O)[C@@H]1CCCN1C(=O)[C@@H]1CCCN1C(=O)[C@@H](N)CCCN=C(N)N)[C@@H](Cc1ccccc1)C(=O)N[C@@H](CCCN=C(N)N)C(=O)O (H-RPPGFSP[NMeF]R-OH) | -97 | -75 | -88 | 0.015 | -81 | -17 | -6 | -27 | -41 | -60 |  |
| CN(C(=O)CNC(=O)[C@@H]1CCCN1C(=O)[C@@H]1CCCN1C(=O)[C@@H](N)CCCN=C(N)N)[C@@H](Cc1ccccc1)C(=O)N[C@@H](CO)C(=O)N1CCC[C@H]1C(=O)N[C@@H](Cc1ccccc1)C(=O)N[C@@H](CCCN=C(N)N)C(=O)O (H-RPPG[NMeF]SPFR-OH) | -32 | -31 | 1 | 0.01 |  |  |  |  |  |  |  |
| N=C(N)NCCC[C@H](NC(=O)[C@H](Cc1ccccc1)NC(=O)[C@@H]1CCCN1C(=O)[C@H](CO)NC(=O)[C@H](Cc1ccccc1)NC(=O)CNC(=O)[C@@H]1CCCN1C(=O)[C@@H]1CCCN1C(=O)[C@@H](N)CCCNC(=N)N)C(=O)O [BRADYKININ] (H-RPPGFSPFR-OH) |  |  |  |  |  |  |  |  |  |  | Potency [11]: 1 |
| CN(CC(=O)N[C@@H](Cc1ccccc1)C(=O)N[C@@H](CO)C(=O)N1CCC[C@H]1C(=O)N[C@@H](Cc1ccccc1)C(=O)N[C@@H](CCCN=C(N)N)C(=O)O)C(=O)[C@@H]1CCCN1C(=O)[C@@H]1CCCN1C(=O)[C@@H](N)CCCN=C(N)N (H-RPP[Sar]FSPFR-OH) | -25 | -58 | -85 | 0.0039 | 21 | -20 | -32 | 5 | -9 | -27 | Change [12]: -70%; Change [13]: -69%; Change [14]: -40% |
| CN[C@@H](CCCN=C(N)N)C(=O)N1CCC[C@H]1C(=O)N1CCC[C@H]1C(=O)NCC(=O)N[C@@H](Cc1ccccc1)C(=O)N[C@@H](CO)C(=O)N1CCC[C@H]1C(=O)N[C@@H](Cc1ccccc1)C(=O)N[C@@H](CCCN=C(N)N)C(=O)O (H-[NMeR]PPGFSPFR-OH) |  |  |  | 0.61 |  |  |  |  |  |  | Change [15]: -100%; Change [16]: -88%; Change [17]: -97%; Change [18]: -100%; Change [19]: -100%; Change [20]: -29%; Change [21]: -100%; Change [22]: -95% and -83%; Change [23]: -28%; Change [24]: -67%; Change [25]: -88% |
